Source: ChEMBL document CHEMBL1155250, “Novel 1-aminoethyl-3-arylsulfonyl-1H-pyrrolo[2,3-b]pyridines are potent 5-HT(6) agonists” (Bioorg Med Chem, 2009)
Calls of active or inactive are those of the source. No cut-off for these calls is given here.

Key:
[1] = target: T1, 5-hydroxytryptamine receptor 6 (Homo sapiens, UniProt P50406); assay: Displacement of [3H]LSD from human cloned 5HT6 receptor expressed in HeLa cells; type: cell-based
Method in brief: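 Radioligand binding used human 5-HT6 receptor stably expressed in HeLa cells with [3H]LSD as the radioligand. Affinity is reported as Ki.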

[2] = target: T1, 5-hydroxytryptamine receptor 6; assay: Agonist activity at human cloned 5HT6 receptor expressed in HeLa cells assessed as induction of adenylyl cyclase activity by RIA; type: functional, cell-based
Method in brief: (§1)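 Transfected HeLa cells expressing human 5-HT6 were washed with Krebs buffer and preincubated 5 min at 37 °C in Krebs with 500 µM IBMX. They were then stimulated 10 min at 37 °C with compound over 0.1–10000 nM. Agonist potency came from concentration–response curves, and percent efficacy was taken relative to a serotonin maximal response.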

[3] = target: T1, 5-hydroxytryptamine receptor 6; assay: Agonist activity at human cloned 5HT6 receptor expressed in HeLa cells assessed as induction of adenylyl cyclase activity by RIA relative to serotonin; type: functional, cell-based; method in brief: as §1
[4] = target: 5-hydroxytryptamine receptor 1B (Homo sapiens) (UniProt P28222); assay: Displacement of [3H]5-HT from human cloned 5HT1B receptor expressed in CHO cells at 1 uM; type: cell-based
Method in brief: (§2)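 Human 5-HT1B, 5-HT1D and 5-HT1F receptors were stably expressed in CHO cells and labelled with [3H]-5-HT. Results are given as percent inhibition at a single 1 µM concentration.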

[5] = target: 5-hydroxytryptamine receptor 1D (Homo sapiens) (UniProt P28221); assay: Displacement of [3H]5-HT from human cloned 5HT1D receptor expressed in CHO cells at 1 uM; type: cell-based; method in brief: as §2
[6] = target: T2, 5-hydroxytryptamine receptor 1F (Homo sapiens) (UniProt P30939); assay: Displacement of [3H]5-HT from human cloned 5HT1F receptor expressed in CHO cells at 1 uM; type: cell-based; method in brief: as §2
T2 sequence (whole entry): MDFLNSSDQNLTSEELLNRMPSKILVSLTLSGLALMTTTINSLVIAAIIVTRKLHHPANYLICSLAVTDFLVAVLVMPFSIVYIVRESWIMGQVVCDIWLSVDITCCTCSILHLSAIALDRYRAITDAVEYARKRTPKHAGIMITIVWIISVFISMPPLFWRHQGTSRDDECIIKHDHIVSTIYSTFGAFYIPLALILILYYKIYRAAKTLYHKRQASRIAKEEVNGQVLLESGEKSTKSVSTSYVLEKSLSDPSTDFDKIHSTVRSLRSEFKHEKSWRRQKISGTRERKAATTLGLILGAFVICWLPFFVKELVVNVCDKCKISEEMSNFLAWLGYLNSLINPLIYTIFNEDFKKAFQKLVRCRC

[7] = target: 5-hydroxytryptamine receptor 2A (Homo sapiens, UniProt P28223); assay: Displacement of [125I]DOI from human cloned 5HT2A receptor expressed in CHO cells; type: cell-based
Method in brief: (§3)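 Binding selectivity used stably expressed human receptors, 5-HT in CHO cells and dopamine in CHO-K1. Radioligands: [125I]DOI for 5-HT2A (agonist radioligand), [3H]-5-HT for 5-HT2C, [3H]LSD for 5-HT7, [3H]spiperone for D2, D3 and D4. Values are IC50 in nM.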

[8] = target: T3, 5-hydroxytryptamine receptor 2C (Homo sapiens, UniProt P28335); assay: Displacement of [3H]5-HT from human cloned 5HT2C receptor expressed in CHO cells; type: cell-based; method in brief: as §3
T3 sequence (P28335 whole entry): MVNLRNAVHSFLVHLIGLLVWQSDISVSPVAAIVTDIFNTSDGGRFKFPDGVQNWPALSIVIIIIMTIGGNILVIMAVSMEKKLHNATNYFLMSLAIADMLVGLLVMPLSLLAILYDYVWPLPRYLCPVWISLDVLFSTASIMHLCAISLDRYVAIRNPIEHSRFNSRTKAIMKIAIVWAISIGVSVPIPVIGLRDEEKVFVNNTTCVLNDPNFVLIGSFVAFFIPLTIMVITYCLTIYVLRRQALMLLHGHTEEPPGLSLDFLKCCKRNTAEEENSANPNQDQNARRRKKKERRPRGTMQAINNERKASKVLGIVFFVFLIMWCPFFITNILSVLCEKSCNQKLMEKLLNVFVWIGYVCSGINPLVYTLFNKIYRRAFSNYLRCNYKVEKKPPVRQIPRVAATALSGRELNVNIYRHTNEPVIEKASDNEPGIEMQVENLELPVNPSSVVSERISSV

[9] = target: 5-hydroxytryptamine receptor 7 (Homo sapiens, UniProt P34969); assay: Displacement of [3H]LSD from human cloned 5HT7 receptor expressed in CHO cells; type: cell-based; method in brief: as §3
D(2) dopamine receptor = D(2) dopamine receptor (Homo sapiens, UniProt P14416); assay: Displacement of [3H]spiperone from human cloned dopamine D2 receptor expressed in CHO-K1 cells; type: cell-based; method in brief: as §3
D(3) dopamine receptor = D(3) dopamine receptor (Homo sapiens, UniProt P35462); assay: Displacement of [3H]spiperone from human cloned dopamine D3 receptor expressed in CHO-K1 cells; type: cell-based; method in brief: as §3
D(4) dopamine receptor = target: T4, D(4) dopamine receptor (Homo sapiens, UniProt P21917); assay: Displacement of [3H]spiperone from human cloned dopamine D4 receptor expressed in CHO-K1 cells; type: cell-based; method in brief: as §3
T4 sequence (P21917 whole entry): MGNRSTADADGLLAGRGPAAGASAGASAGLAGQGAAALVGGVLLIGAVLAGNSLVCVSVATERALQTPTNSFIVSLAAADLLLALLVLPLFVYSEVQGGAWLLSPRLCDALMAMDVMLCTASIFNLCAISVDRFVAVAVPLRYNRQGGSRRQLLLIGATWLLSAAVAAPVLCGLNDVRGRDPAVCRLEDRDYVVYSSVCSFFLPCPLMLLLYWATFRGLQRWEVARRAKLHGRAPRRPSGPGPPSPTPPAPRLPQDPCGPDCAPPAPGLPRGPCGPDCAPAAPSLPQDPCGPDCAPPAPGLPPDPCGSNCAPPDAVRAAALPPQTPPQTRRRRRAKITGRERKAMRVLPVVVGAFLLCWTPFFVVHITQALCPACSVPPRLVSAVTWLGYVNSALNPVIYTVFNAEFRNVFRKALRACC

Rattus norvegicus [10] = assay: Increase in extracellular GABA level in Sprague-Dawley rat frontal cortex at 30 mg/kg, sc; type: functional, organism-based; parameters: dose 30 mg/kg
Method in brief: (§4)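 Rats received a single acute subcutaneous dose of 30 mg/kg. Extracellular GABA and glutamate in frontal cortex were followed over time from about −100 to 350 min around dosing and compared with vehicle-treated animals, with significance set at P < 0.05.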

Rattus norvegicus [11] = assay: Increase in extracellular glutamate level in Sprague-Dawley rat frontal cortex at 30 mg/kg, sc; type: functional, organism-based; parameters: dose 30 mg/kg; method in brief: as §4
Rattus norvegicus [12] = assay: Inhibition of schedule-induced polydipsia in po dosed Sprague-Dawley rat assessed as reduction of adjunctive drinking behavior; type: functional
Method in brief: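 In the schedule-induced polydipsia model, rats were dosed orally at 30, 56 and 100 mg/kg against a vehicle group. Adjunctive drinking was measured, an ED50 was derived, and comparison with vehicle used P < 0.05.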

Homo sapiens [13] = organism: Homo sapiens; assay: Selectivity ratio of IC50 for human cloned 5HT1B receptor to human cloned 5HT6 receptor
Homo sapiens [14] = organism: Homo sapiens; assay: Selectivity ratio of IC50 for human cloned 5HT1D receptor to human cloned 5HT6 receptor
Homo sapiens [15] = organism: Homo sapiens; assay: Selectivity ratio of IC50 for human cloned 5HT1F receptor to human cloned 5HT6 receptor
Homo sapiens [16] = organism: Homo sapiens; assay: Selectivity ratio of IC50 for human cloned 5HT2A receptor to human cloned 5HT6 receptor
Homo sapiens [17] = organism: Homo sapiens; assay: Selectivity ratio of IC50 for human cloned 5HT2C receptor to human cloned 5HT6 receptor
Homo sapiens [18] = organism: Homo sapiens; assay: Selectivity ratio of IC50 for human cloned 5HT7 receptor to human cloned 5HT6 receptor
Homo sapiens [19] = organism: Homo sapiens; assay: Selectivity ratio of IC50 for human cloned dopamine D2 receptor to human cloned 5HT6 receptor
Homo sapiens [20] = organism: Homo sapiens; assay: Selectivity ratio of IC50 for human cloned dopamine D3 receptor to human cloned 5HT6 receptor
Homo sapiens [21] = organism: Homo sapiens; assay: Selectivity ratio of IC50 for human cloned dopamine D4 receptor to human cloned 5HT6 receptor

Chain of D(2) dopamine receptor (P14416 whole entry): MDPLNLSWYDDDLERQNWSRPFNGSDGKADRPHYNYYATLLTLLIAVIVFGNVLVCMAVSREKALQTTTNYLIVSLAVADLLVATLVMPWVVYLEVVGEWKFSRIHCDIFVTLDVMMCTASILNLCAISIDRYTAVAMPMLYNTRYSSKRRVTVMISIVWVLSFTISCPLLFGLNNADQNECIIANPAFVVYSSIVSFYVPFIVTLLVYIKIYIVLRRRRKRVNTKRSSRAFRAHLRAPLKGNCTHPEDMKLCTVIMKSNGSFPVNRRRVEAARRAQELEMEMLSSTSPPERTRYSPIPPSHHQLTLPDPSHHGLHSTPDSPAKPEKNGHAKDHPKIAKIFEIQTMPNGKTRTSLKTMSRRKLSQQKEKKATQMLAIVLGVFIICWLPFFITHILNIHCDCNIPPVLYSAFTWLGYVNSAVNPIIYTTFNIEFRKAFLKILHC
Chain of D(3) dopamine receptor (P35462 whole entry): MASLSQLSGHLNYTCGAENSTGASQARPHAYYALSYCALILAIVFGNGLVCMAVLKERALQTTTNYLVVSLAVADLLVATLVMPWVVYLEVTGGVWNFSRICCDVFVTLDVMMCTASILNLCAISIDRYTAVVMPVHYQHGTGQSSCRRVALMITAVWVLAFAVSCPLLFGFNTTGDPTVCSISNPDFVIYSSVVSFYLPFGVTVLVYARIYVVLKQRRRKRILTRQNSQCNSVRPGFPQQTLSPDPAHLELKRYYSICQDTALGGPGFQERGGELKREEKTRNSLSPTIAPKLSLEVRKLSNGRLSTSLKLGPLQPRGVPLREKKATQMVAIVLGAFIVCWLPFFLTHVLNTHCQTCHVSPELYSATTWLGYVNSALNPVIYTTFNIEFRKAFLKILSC
T1 sequence (P50406 whole entry): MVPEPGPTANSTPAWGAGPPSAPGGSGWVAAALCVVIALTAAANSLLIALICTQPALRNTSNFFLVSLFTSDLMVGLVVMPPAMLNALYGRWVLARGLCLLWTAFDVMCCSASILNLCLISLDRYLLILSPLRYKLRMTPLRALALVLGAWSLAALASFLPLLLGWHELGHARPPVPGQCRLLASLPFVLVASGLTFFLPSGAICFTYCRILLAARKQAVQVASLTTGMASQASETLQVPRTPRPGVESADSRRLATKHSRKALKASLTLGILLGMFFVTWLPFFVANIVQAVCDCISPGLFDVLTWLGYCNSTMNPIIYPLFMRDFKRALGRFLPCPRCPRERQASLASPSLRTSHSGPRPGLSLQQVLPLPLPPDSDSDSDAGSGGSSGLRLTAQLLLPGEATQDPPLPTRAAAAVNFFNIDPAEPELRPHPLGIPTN
Chain of 5-hydroxytryptamine receptor 7 (P34969 whole entry): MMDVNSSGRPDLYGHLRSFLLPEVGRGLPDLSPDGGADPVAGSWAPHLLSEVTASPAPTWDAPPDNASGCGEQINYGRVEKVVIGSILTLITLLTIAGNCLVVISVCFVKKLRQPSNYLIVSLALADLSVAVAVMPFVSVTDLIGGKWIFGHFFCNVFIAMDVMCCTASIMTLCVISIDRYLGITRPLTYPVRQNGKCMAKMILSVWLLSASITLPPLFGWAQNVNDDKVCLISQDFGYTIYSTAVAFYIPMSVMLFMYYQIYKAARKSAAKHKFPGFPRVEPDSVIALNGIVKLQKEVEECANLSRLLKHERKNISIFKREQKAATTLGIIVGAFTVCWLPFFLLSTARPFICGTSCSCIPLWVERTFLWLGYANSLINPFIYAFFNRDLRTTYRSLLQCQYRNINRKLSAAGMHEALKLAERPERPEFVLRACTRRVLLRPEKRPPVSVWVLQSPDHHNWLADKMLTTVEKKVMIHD
Chain of 5-hydroxytryptamine receptor 2A (P28223 whole entry): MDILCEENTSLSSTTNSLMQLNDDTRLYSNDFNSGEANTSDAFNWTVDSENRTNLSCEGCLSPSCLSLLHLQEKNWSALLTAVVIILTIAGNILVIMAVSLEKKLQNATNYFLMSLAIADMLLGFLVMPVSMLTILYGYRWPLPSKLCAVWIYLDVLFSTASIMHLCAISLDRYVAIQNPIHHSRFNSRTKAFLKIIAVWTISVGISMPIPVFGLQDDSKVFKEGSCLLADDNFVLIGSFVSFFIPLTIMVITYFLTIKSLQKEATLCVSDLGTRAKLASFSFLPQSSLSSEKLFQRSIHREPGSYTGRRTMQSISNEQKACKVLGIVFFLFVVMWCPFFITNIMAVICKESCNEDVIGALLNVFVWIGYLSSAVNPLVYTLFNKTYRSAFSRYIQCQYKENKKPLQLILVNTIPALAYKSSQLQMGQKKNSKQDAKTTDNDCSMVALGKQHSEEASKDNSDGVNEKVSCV
Chain of 5-hydroxytryptamine receptor 1B (Homo sapiens) (P28222 whole entry): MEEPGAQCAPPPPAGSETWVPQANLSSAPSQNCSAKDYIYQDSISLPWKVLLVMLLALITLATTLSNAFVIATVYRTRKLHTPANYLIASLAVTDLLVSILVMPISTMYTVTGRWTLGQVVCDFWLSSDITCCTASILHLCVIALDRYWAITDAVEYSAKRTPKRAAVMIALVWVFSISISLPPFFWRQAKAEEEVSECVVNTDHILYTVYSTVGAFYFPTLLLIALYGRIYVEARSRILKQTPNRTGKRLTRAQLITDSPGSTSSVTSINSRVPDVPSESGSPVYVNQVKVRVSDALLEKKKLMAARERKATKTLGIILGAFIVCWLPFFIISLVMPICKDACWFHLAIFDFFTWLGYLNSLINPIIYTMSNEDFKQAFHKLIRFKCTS
Chain of 5-hydroxytryptamine receptor 1D (Homo sapiens) (P28221 whole entry): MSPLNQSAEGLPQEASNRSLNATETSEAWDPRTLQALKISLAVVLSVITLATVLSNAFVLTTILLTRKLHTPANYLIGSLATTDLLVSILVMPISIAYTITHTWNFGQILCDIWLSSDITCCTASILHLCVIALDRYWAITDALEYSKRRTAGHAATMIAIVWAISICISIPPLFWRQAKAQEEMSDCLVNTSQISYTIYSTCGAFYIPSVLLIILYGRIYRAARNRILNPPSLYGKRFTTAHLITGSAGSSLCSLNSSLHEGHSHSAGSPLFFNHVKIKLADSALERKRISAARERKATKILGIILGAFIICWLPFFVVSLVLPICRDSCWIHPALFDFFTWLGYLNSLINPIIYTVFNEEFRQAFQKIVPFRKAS

NCCn1cc(S(=O)(=O)c2cccc(C(F)(F)F)c2)c2cccnc21
Ki [1]: 2.1 nM
EC50 [2]: 110 nM
Emax [3]: 83%

NCCn1cc(S(=O)(=O)c2cc(Cl)cc(Cl)c2)c2cccnc21
Ki [1]: 2.9 nM
EC50 [2]: 35 nM
Emax [3]: 65%

CN(C)CCn1cc(S(=O)(=O)c2cc(Cl)cc(Cl)c2)c2cccnc21
Ki [1]: 4.3 nM
EC50 [2]: 28 nM
Emax [3]: 80%

CN(C)CCn1cc(S(=O)(=O)c2ccc(F)cc2)c2cccnc21
Ki [1]: 45 nM
EC50 [2]: 30 nM
Emax [3]: 84%

CN(C)CCn1cc(S(=O)(=O)c2cccs2)c2cccnc21
EC50 [2]: 154 nM
Emax [3]: 74%

NCCn1cc(S(=O)(=O)c2cccc(F)c2)c2cccnc21
Ki [1]: 4.7 nM
EC50 [2]: 24 nM
Emax [3]: 100%

CN(C)CCn1cc(S(=O)(=O)c2cccc(F)c2)c2cccnc21
Emax [3]: 100%
inhibition [4]: 30%
inhibition [5]: 16%
inhibition [6]: 22%
IC50 [7]: 351 nM
IC50 [8]: 644 nM
IC50 [9]: 4760 nM
IC50 (D(2) dopamine receptor): > 5000 nM
IC50 (D(3) dopamine receptor): > 5000 nM
IC50 (D(4) dopamine receptor): > 5000 nM
Activity (Rattus norvegicus [10]): Active
Activity (Rattus norvegicus [11]): inactive
ED50 (Rattus norvegicus [12]): 89.5 mg/kg

NCCn1cc(S(=O)(=O)c2ccccc2)c2cccnc21
Ki [1]: 5.5 nM
EC50 [2]: 27 nM
Emax [3]: 100%
inhibition [4]: 11%
inhibition [5]: 16%
inhibition [6]: 14%
IC50 [7]: > 5000 nM
IC50 [8]: > 5000 nM
IC50 [9]: > 5000 nM
IC50 (D(2) dopamine receptor): > 5000 nM
IC50 (D(3) dopamine receptor): > 5000 nM
IC50 (D(4) dopamine receptor): > 5000 nM
Ratio IC50 (Homo sapiens [13]): > 50
Ratio IC50 (Homo sapiens [14]): > 50
Ratio IC50 (Homo sapiens [15]): > 50
Ratio IC50 (Homo sapiens [16]): > 50
Ratio IC50 (Homo sapiens [17]): > 50
Ratio IC50 (Homo sapiens [18]): > 50
Ratio IC50 (Homo sapiens [19]): > 50
Ratio IC50 (Homo sapiens [20]): > 50
Ratio IC50 (Homo sapiens [21]): > 50

Cc1c(S(=O)(=O)c2ccccc2)c2cccnc2n1CCN(C)C
Ki [1]: 4.7 nM
EC50 [2]: 47 nM
Emax [3]: 100%

NCCn1cc(S(=O)(=O)c2ccccc2)c2ccccc21
EC50 [2]: 178 nM
Emax [3]: 67%

Cc1c(S(=O)(=O)c2ccccc2)c2cccnc2n1CCN
Ki [1]: 4.2 nM
EC50 [2]: 20 nM
Emax [3]: 85%

CN(C)CCn1cc(S(=O)(=O)c2ccc(Cl)s2)c2cccnc21
Ki [1]: 3.3 nM
EC50 [2]: 32 nM
Emax [3]: 93%

CN(C)CCn1cc(S(=O)(=O)c2cccc3ccccc23)c2cccnc21
EC50 [2]: 51 nM
Emax [3]: 63%
inhibition [4]: 40%
inhibition [5]: 0%
inhibition [6]: 10%
IC50 [7]: 938 nM
IC50 [8]: 1140 nM
IC50 [9]: 511 nM
IC50 (D(2) dopamine receptor): > 5000 nM
IC50 (D(3) dopamine receptor): 1560 nM
IC50 (D(4) dopamine receptor): > 5000 nM
Ratio IC50 (Homo sapiens [13]): > 50
Ratio IC50 (Homo sapiens [14]): > 50
Ratio IC50 (Homo sapiens [15]): > 50
Ratio IC50 (Homo sapiens [16]): > 50
Ratio IC50 (Homo sapiens [17]): > 50
Ratio IC50 (Homo sapiens [18]): > 50
Ratio IC50 (Homo sapiens [19]): > 50
Ratio IC50 (Homo sapiens [20]): > 50
Ratio IC50 (Homo sapiens [21]): > 50
